Source: ChEMBL document CHEMBL1130003, “Synthesis and ligand binding of nortropane derivatives: N-substituted 2beta-carbomethoxy-3beta-(4'-iodophenyl)nortropane and N-(3-iodoprop-(2E)-enyl)-2beta-carbomethoxy-3beta-(3',4'-disubstituted phenyl)nortropane. New high-affinity and selective compounds for the dopamine transporter” (J Med Chem, 1997)

Key:
[1] = target: Sodium-dependent dopamine transporter (Rattus norvegicus, UniProt P23977); experiment: Displacement of [3H]GBR-12935 from dopamine transporter (DAT) in rat brain membranes; assay type: cell membranes
Chain of Sodium-dependent dopamine transporter (P23977 whole entry): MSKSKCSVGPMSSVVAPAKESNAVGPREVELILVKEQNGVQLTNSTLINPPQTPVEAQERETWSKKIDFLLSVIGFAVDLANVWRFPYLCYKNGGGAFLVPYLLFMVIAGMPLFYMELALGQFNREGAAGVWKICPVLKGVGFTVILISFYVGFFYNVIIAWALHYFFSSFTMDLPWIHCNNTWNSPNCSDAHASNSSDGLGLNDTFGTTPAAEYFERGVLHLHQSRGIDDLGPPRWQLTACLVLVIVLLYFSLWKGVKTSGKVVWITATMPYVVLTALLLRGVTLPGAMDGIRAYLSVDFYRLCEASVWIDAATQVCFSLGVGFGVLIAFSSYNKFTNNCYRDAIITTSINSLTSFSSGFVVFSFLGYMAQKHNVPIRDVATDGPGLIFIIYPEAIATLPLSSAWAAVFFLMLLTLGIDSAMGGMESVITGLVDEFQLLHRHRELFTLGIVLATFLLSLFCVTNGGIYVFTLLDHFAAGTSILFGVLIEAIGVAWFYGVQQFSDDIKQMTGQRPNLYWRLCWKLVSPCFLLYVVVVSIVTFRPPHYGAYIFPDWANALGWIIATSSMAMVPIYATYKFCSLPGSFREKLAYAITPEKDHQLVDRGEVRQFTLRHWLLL
How it was run: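 Rat striatum crude membranes (100 µg protein) in sodium hydrogenocarbonate buffer pH 7.5 with 0.01% BSA. [3H]GBR-12935 1 nM (Kd 1.6 nM). Competitor 10^-5 to 10^-10 M. Incubation 37 °C, 1 h, then glass fiber filtration, ice-cold wash, beta counting. Nonspecific binding with 10^-6 M mazindol. Run in duplicate. Ki by Cheng-Prusoff.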

[2] = target: Norepinephrine transporter (Rattus norvegicus, UniProt Q9WTR4); experiment: Displacement of [3H]nisoxetine from norepinephrine transporter (NET) in rat brain membranes; assay type: cell membranes
Chain of Norepinephrine transporter (Q9WTR4 whole entry): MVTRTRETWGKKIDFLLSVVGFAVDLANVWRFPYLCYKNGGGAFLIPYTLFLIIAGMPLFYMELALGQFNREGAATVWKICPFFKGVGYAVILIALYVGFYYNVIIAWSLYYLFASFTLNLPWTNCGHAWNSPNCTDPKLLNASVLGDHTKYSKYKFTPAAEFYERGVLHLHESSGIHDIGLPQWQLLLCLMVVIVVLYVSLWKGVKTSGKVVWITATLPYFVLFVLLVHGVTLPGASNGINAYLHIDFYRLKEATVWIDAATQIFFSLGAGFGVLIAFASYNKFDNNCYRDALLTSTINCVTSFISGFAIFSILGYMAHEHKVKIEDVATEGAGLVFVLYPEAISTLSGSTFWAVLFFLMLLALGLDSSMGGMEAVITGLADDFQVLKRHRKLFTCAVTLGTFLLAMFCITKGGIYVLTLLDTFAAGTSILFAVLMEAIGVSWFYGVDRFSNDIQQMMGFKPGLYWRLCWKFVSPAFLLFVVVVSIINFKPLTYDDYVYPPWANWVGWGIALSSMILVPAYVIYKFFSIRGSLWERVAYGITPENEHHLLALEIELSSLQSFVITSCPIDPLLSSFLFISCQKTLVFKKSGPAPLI
How it was run: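 Rat frontoparietal cortex crude membranes in 50 mM Tris-HCl pH 7.4, 120 mM NaCl, 5 mM KCl. [3H]nisoxetine 0.5 nM (Kd 1.3 nM). Competitor 10^-5 to 10^-10 M. Incubation 2 °C, 5 h, then filtration, wash, beta counting. Nonspecific binding with 10^-6 M desipramine. Run in duplicate. Ki from IC50 by Cheng-Prusoff.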

[3] = target: Sodium-dependent serotonin transporter (Rattus norvegicus, UniProt P31652); experiment: Displacement of [3H]- paroxetine from serotonin transporter (5-HTT) in rat brain membranes; assay type: cell membranes
Chain of Sodium-dependent serotonin transporter (P31652 whole entry): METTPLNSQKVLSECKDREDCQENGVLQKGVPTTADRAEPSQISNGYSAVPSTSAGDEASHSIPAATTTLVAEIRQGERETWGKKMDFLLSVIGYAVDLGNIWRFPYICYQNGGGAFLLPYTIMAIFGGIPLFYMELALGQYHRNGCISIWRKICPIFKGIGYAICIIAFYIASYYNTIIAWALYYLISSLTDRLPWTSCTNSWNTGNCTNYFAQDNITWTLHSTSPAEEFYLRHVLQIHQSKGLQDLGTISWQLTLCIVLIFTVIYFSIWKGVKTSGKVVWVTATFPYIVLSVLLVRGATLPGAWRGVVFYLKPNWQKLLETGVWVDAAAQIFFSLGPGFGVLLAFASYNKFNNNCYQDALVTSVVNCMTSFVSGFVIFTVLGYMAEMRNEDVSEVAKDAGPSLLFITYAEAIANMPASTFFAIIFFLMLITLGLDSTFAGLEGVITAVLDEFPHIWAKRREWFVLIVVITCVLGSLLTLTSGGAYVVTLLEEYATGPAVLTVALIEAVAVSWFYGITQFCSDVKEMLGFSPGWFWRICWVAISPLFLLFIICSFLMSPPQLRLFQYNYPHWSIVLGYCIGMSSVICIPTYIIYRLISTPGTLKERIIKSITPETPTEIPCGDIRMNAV
How it was run: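 Rat frontoparietal cortex crude membranes in 50 mM Tris-HCl pH 7.4 with 120 mM NaCl, 5 mM KCl. [3H]paroxetine 0.5 nM (Kd 0.5 nM). Competitor 10^-5 to 10^-10 M. Incubation 22 °C, 1 h, then glass fiber filtration, ice-cold wash, beta counting. Nonspecific binding with 10^-6 M fluvoxamine. Run in duplicate. Ki from IC50 by Cheng-Prusoff.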

[4] = target: Monoamine transporters; serotonin & dopamine (Rattus norvegicus) (UniProt P31652+P23977); experiment: Selectivity index for serotonin and dopamine transporters; assay type: protein assay
Chain of Monoamine transporters; serotonin & dopamine (Rattus norvegicus) (P23977 whole entry, looked up): as the sequence (P23977 whole entry) above
Chain of Monoamine transporters; serotonin & dopamine (Rattus norvegicus) (P31652 whole entry, looked up): as the sequence (P31652 whole entry) above

[5] = target: Monoamine transporters; Norepininephrine & dopamine (Rattus norvegicus) (UniProt P23977+Q9WTR4); experiment: Selectivity index for norepinephrine and dopamine transporters; assay type: protein assay

| SMILES | Ki [1] [nM] | Ki [2] [nM] | Ki [3] [nM] | Selectivity [4] | Selectivity [5] |
| --- | --- | --- | --- | --- | --- |
| COC(=O)[C@@H]1C2CCC(C[C@@H]1c1ccc(Cl)c(Cl)c1)N2C/C=C/I (stereo not given in full) | 29 | 500 | 50 | 1.7 | 17.2 |
| COC(=O)[C@H]1C(c2ccc(I)cc2)C[C@H]2CCC1N2C/C=C/I (stereo not given in full) | 30 | 295 | 960 | 32 | 9.8 |
| C/C=C/CN1C2CC[C@@H]1CC(c1ccc(I)cc1)[C@@H]2C(=O)OC (stereo not given in full) | 15 | 400 | 75 | 5 | 26.6 |
| COC(=O)[C@@H]1C2CCC(C[C@@H]1c1ccc(I)cc1)N2Cc1ccccc1 (stereo not given in full) | 42 | 600 | 100 | 2.3 | 14.2 |
| COC(=O)[C@H]1C(c2ccccc2)C[C@H]2CCC1N2C/C=C/I (stereo not given in full) | 113 | > 1000 | 100 | 0.8 | > 8.8 |
| C#CCN1C2CC[C@@H]1CC(c1ccc(I)cc1)[C@@H]2C(=O)OC (stereo not given in full) | 14 | > 1000 | 100 | 7.1 | > 71 |
| COC(=O)[C@@H]1C2CC[C@H](C[C@@H]1c1ccc(I)cc1)N2C | 27 | 80 | 3 | 0.1 | 2.9 |
| COC(=O)[C@H]1C(c2ccc(I)cc2)C[C@H]2CCC1N2Cc1ccccc1C (stereo not given in full) | 93 | > 1000 | 225 | 2.4 | > 10.6 |
| C=C(Br)CN1C2CC[C@@H]1CC(c1ccc(I)cc1)[C@@H]2C(=O)OC (stereo not given in full) | 30 | > 1000 | 200 | 6.6 | > 33 |
| COC(=O)[C@H]1C(c2ccc(C(C)C)cc2)C[C@H]2CCC1N2C/C=C/I (stereo not given in full) | 500 | > 1000 | 450 | 0.9 | > 2 |
| COC(=O)[C@@H]1C2CCC(C[C@@H]1c1ccc(C)cc1)N2C/C=C/I (stereo not given in full) | 17 | > 1000 | 500 | 29.4 | > 58 |
| CCCc1ccc(C2C[C@H]3CCC([C@H]2C(=O)OC)N3C/C=C/I)cc1 (stereo not given in full) | 500 | 750 | 300 | 0.6 | 1.5 |
